Laboratory results published in ChEMBL document CHEMBL4808161, “Structure-Activity Relationship Study of Amidobenzimidazole Analogues Leading to Potent and Systemically Administrable Stimulator of Interferon Gene (STING) Agonists” (J Med Chem, 2021).
Active and inactive are the calls of the source. No cut-off for these calls is given here.

Tests used:
[1] = target: T1, Stimulator of interferon genes protein (Homo sapiens, UniProt Q86WV6); experiment: Activation of human STING (139 to 379 residues) expressed in THP1-Blue ISG cells at 10 uM incubated for 24 hrs by quanti-blue SEAP reporter gene assay relative to control; format: cell-based; conditions: filed as activator
T1 sequence (Q86WV6 whole entry, the tested form may be a part): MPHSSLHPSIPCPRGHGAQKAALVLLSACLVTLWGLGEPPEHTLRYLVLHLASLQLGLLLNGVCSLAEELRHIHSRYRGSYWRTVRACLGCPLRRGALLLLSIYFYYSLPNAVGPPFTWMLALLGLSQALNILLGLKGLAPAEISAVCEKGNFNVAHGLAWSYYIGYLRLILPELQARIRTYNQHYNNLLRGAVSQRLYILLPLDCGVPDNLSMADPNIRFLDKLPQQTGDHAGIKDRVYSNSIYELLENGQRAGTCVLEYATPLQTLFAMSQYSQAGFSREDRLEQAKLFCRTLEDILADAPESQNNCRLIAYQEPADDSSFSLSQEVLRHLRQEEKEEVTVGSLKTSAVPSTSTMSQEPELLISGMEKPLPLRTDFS
How it was run: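 THP1-Blue-ISG cells (1 × 10⁵/well) treated for 24 h; single-concentration screen at 10 μM. SEAP ISG reporter in 20 μL supernatant read with QUANTI-Blue at 650 nm. Activation given as fold over control, averaging at least two experiments.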

[2] = target: T1, Stimulator of interferon genes protein; experiment: Activation of STING in human THP1-Dual cells assessed as induction of ISG signaling measured after 24 hrs by Quanti-Blue reagent based assay; format: cell-based; conditions: filed as activator, dose 0.005-10 µM
How it was run: (§1)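 THP1-Dual cells (1 × 10⁵/well) treated for 24 h. Supernatant (20 μL) incubated 1 h at 37 °C with QUANTI-Blue, then absorbance read at 650 nm. Fold change calculated relative to vehicle control.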

[3] = target: T1, Stimulator of interferon genes protein; experiment: Activation of STING in human THP1-Dual cells assessed as induction of NF-KB signaling measured after 24 hrs by Quanti-Blue reagent based assay; format: cell-based; conditions: filed as activator, dose 0.005-10 µM; how it was run: as §1
[4] = target: T1, Stimulator of interferon genes protein; experiment: Activation of STING in human THP1-Dual cells assessed as increase in IP-10 secretion at 0.01 to 10 uM measured after 24 hrs by ELISA; format: cell-based; conditions: filed as activator, dose 0.01-10 µM
How it was run: (§2)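 THP1-Dual cells seeded at 10⁵ cells/well and treated for 24 h. Human IP-10 and IFN-β in supernatant quantified by ELISA kits. Concentration (pg/mL) derived from a standard curve.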

[5] = target: T1, Stimulator of interferon genes protein; experiment: Activation of STING in human THP1-Dual cells assessed as increase in IFNbeta secretion at 10 uM measured after 24 hrs by ELISA; format: cell-based; conditions: filed as activator; how it was run: as §2
[6] = target: T1, Stimulator of interferon genes protein; experiment: Activation of STING in human THP1-Dual cells assessed as increase in TBK1/IRF3 phosphorylation measured after 4 hrs by Western blot analysis; format: cell-based; conditions: filed as activator, dose 3.3-30 µM
How it was run: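 THP1-Dual cells (8 × 10⁵/well) treated at 3.3, 10 and 30 μM for 4 h, then lysed in SDS sample buffer and boiled. Lysates run on 10% SDS-PAGE and transferred to nitrocellulose. Blots probed for TBK1, phospho-TBK1 Ser172, IRF3, phospho-IRF3 Ser396 and GAPDH, with HRP secondaries and ECL detection.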

[7] = system: THP1-Dual KO-STING; experiment: Effect on ISG expression in human THP1-Dual KO-STING cells at 10 uM measured after 24 hrs; format: functional, cell-based
How it was run: (§3)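 Reporter cells (1 × 10⁵ cells/well) exposed to compound for 24 h at 37 °C in 5% CO₂. Secreted luciferase ISG reporter in 20 μL supernatant read by luminescence with QUANTI-Luc reagent. Activity expressed as fold change versus control.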

[8] = system: Stimulator of interferon genes protein (Homo sapiens), Q86WV6 [UNDEFINED MUTATION]; experiment: Binding affinity to human STING R232 mutant assessed as thermal stability by measuring melting temperature […] differential scanning fluorimetry (reference value: 38.75 degreeC); conditions: filed as activator
Sequence of Stimulator of interferon genes protein (Homo sapiens), Q86WV6 [UNDEFINED MUTATION] (Q86WV6 whole entry, looked up, stated change not applied): as the sequence (Q86WV6 whole entry, the tested form may be a part) above
How it was run: (§4)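 Thermal shift by DSF: 5 μM STING protein, 50 μM compound and 10× SYPRO Orange in 10 mM HEPES pH 7.5, 150 mM NaCl. Samples heated from 30 to 80 °C at 0.5 °C/min. Tm taken as the temperature of median fluorescence between onset and maximum; n = 3.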

[9] = organism: Homo sapiens; experiment: Binding affinity to human STING H232 mutant assessed as thermal stability by measuring melting temperature […] differential scanning fluorimetry (reference value: 39.5 degreeC); conditions: filed as activator; how it was run: as §4
[10] = organism: Homo sapiens; experiment: Binding affinity to human STING 293Q mutant assessed as thermal stability by measuring melting temperature […] differential scanning fluorimetry (reference value: 46.25 degreeC); conditions: filed as activator; how it was run: as §4
[11] = system: Stimulator of interferon genes protein (Homo sapiens), Q86WV6 [R71H,G230A,R293Q]; experiment: Binding affinity to human STING HAQ mutant assessed as thermal stability by measuring melting temperature […] differential scanning fluorimetry (reference value: 37.25 degreeC); conditions: filed as activator; how it was run: as §4
Sequence of Stimulator of interferon genes protein (Homo sapiens), Q86WV6 [R71H,G230A,R293Q] (Q86WV6 whole entry R71H/G230A/R293Q): as the sequence (Q86WV6 whole entry, the tested form may be a part) above, with R71H, G230A, R293Q counted along it

[12] = organism: Mus musculus; experiment: Binding affinity to mouse STING mR231 mutant assessed as thermal stability by measuring melting temperature […] differential scanning fluorimetry (reference value: 42 degreeC); conditions: filed as activator; how it was run: as §4
[13] = system: 293-Dual hSTING-H232; experiment: Activation of STING H232 in human 293-Dual hSTING-H232 cells assessed as induction of ISG signaling measured after 24 hrs; format: cell-based; conditions: filed as activator, dose 0.005-10 µM; how it was run: as §3
[14] = system: Stimulator of interferon genes protein (Homo sapiens), Q86WV6 [UNDEFINED MUTATION]; experiment: Activation of STING H232 in human 293-Dual hSTING-R232 cells assessed as induction of ISG signaling measured after 24 hrs; format: cell-based; conditions: filed as activator, dose 0.005-10 µM; how it was run: as §3
[15] = system: 4T1; experiment: Antitumor activity against mouse 4T1 cells and CT26 cells co-inoculated in orthotopic BALB/c mouse assessed as supression of tumor growth at 10 mg/kg, iv administered on day 1,4 and 7 post inoculation; format: functional, organism-based; conditions: time 7.0 day, in the assay text read “4T1 cells inoculated” for “4T1 cells and CT26 cells co-inoculated”
How it was run: (§5)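 BALB/c mice bearing orthotopic 4T1 tumors (5 × 10⁵ cells in the breast fat pad; n = 5) dosed iv at 10 mg/kg on days 1, 4 and 7 once tumors reached about 50–100 mm³. Tumor volume calculated as (a × b²)/2 and, with body weight, measured twice weekly.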

[16] = system: RAW-Lucia ISG-KO-STING; experiment: Effect on ISG expression in mouse RAW-Lucia ISG-KO-STING cells at 0.005 to 10 uM measured after 24 hrs; format: functional, cell-based; conditions: dose 0.005-10 µM; how it was run: as §3
[17] = system: CT26; experiment: Antitumor activity against mouse CT26 cells inoculated in BALB/c mouse assessed as inhibition of tumor growth at 500 ug, IT(Intratumoral) administered on day 1,4 and 7 post inoculation; format: functional; conditions: dose 500.0 µg, time 7.0 day
How it was run: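 BALB/c mice with subcutaneous CT26 tumors (5 × 10⁵ cells, right armpit; n = 6) given 500 μg intratumorally on days 1, 4 and 7 at about 50–100 mm³. Tumor volume ((a × b²)/2) and body weight measured twice weekly.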

[18] = target: T2, Stimulator of interferon genes protein (Mus musculus) (UniProt Q3TBT3); experiment: Activation of mouse STING expressed in RAW-Lucia ISG cells at 50 uM incubated for 24 hrs by QUANTI-Luc luciferase reporter gene assay relative to control; conditions: filed as activator
T2 sequence (whole entry): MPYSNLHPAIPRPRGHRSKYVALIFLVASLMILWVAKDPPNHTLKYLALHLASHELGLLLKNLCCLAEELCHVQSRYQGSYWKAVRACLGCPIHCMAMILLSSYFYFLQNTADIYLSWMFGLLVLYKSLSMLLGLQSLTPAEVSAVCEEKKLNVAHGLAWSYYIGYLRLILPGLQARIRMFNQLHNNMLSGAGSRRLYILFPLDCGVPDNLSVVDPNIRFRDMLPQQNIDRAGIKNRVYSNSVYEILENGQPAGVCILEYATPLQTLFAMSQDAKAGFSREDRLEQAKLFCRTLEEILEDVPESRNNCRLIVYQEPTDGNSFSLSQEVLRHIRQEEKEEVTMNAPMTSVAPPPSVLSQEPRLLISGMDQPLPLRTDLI

[19] = system: CT26; experiment: Antitumor activity against mouse CT26 cells inoculated in BALB/c mouse assessed as inhibition of tumor growth IT(Intratumoral) administered on day 1,4 and 7 post inoculation; conditions: time 7.0 day
[20] = Solubility of the compound; format: physicochemical
[21] = target: T1, Stimulator of interferon genes protein; experiment: Activation of STING in human THP1-Dual cells assessed as induction of ISG signaling at 0.005 to 10 uM measured after 24 hrs by Quanti-Blue reagent based assay; format: cell-based; conditions: filed as activator, dose 0.005-10 µM; how it was run: as §1
[22] = target: T1, Stimulator of interferon genes protein; experiment: Activation of STING in human THP1-Dual cells assessed as induction of NF-KB signaling at 0.005 to 10 uM measured after 24 hrs by Quanti-Blue reagent based assay; format: cell-based; conditions: filed as activator, dose 0.005-10 µM; how it was run: as §1
[23] = system: 4T1; experiment: Antitumor activity against mouse 4T1 cells […] in orthotopic BALB/c mouse assessed as tumor regression at 10 mg/kg, iv administered on day 1,4 and 7 post inoculation; format: functional, organism-based; conditions: time 7.0 day; how it was run: as §5

Row | SMILES | fold change (FC) [1] | Activity [4] | Activity [5] | Activity [6] | Tm [8] [°C] | Tm [9] [°C] | Tm [10] [°C] | Tm [11] [°C] | Tm [12] [°C] | fold change (FC) [18] | also measured
1 | CCn1nc(C)cc1C(=O)/N=c1\[nH]c2cc(-c3ncn[nH]3)cc(OC)c2n1C/C=C/Cn1/c(=N/C(=O)c2cc(C)nn2CC)[nH]c2cc(C(N)=O)cc(OCCCN3CCOCC3)c21 | 19.2 | Active | Active | Dose-Dependent Effect | 45.5 | 46.8 | 46.8 | 45.8 | 52.8 | 3.2 | Activity [2]: Dose-Dependent Effect; Activity [3]: Dose-Dependent Effect; Activity [7]: inactive; Activity [13]: Dose-Dependent Effect; Activity [14]: Dose-Dependent Effect; inhibition [15]: Active; Activity [16]: inactive; inhibition [17]: Active
2 | Cc1ccc2c(=O)c3cccc(CC(=O)O)c3oc2c1C | – | – | – | – | – | – | – | – | – | – | inhibition [19]: Active
3 | CCn1nc(C)cc1C(=O)/N=c1\[nH]c2cc(C(N)=O)cc(OC)c2n1C/C=C/Cn1/c(=N/C(=O)c2cc(C)nn2CC)[nH]c2cc(C(N)=O)cc(OCCCN3CCOCC3)c21.Cl.Cl.Cl | 26 | Active | Active | Dose-Dependent Effect | 48.5 | 50.2 | 49 | 48.8 | 55.5 | 8.11 | solubility [20]: 3230 µg/mL; Activity [21]: Active; Activity [22]: Active; Activity [23]: Active
